We go through one molecule from ChEMBL document CHEMBL3808372, “Identification of quinones as novel PIM1 kinase inhibitors” (Bioorg Med Chem Lett, 2016).

Common to all, as to design: scale not given: the % may be the effect or the level left
Test [1] has as its target Tyrosine-protein kinase ABL1 (Homo sapiens) (UniProt P00519). As to the kind of experiment: Inhibition of human ABL1 kinase phosphorylation (229 to 512 amino acid residues) assessed as enzyme activity at 10 uM by KINOMEScan assay. The method in brief:
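Competition binding screen on a 100-kinase KINOMEscan panel, compound tested at a single 10 μM concentration. Primary binding read-out expressed as % Ctrl = (test compound signal − positive control signal)/(negative control signal − positive control signal) × 100, with lower values meaning stronger binding.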

Test [2] concerns the target Insulin-like growth factor 1 receptor (Homo sapiens) (UniProt P08069). As to the kind of experiment: Inhibition of human IGF1R (972 to 1294 amino acid residues) assessed as enzyme activity at 10 uM by KINOMEScan assay expressed in bacterial system assessed as enzyme activity at 10 uM by KINOMEScan assay. The method in brief:
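Commercial KINOMEscan binding panel of 100 kinases, test compound at 10 μM. Results are primary-screen binding interactions expressed as % Ctrl = (test compound signal − positive control signal)/(negative control signal − positive control signal) × 100. Lower % Ctrl means stronger binding.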

Test [3] concerns the target Proto-oncogene tyrosine-protein kinase Src (Homo sapiens) (UniProt P12931). The test can be described thus: Inhibition of human SRC (240 to 536 amino acid residues) expressed in bacterial system assessed as enzyme activity at 10 uM by KINOMEScan assay. The method in brief: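 Single-concentration competition binding screen (KINOMEscan) across a 100-kinase panel at 10 μM. Primary binding read-out is reported as % of control: (test signal − positive-control signal)/(negative-control signal − positive-control signal) × 100. Lower values indicate stronger binding.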

Tyrosine-protein kinase ABL1 (Homo sapiens), sequence (P00519 whole entry, the tested form may be a part): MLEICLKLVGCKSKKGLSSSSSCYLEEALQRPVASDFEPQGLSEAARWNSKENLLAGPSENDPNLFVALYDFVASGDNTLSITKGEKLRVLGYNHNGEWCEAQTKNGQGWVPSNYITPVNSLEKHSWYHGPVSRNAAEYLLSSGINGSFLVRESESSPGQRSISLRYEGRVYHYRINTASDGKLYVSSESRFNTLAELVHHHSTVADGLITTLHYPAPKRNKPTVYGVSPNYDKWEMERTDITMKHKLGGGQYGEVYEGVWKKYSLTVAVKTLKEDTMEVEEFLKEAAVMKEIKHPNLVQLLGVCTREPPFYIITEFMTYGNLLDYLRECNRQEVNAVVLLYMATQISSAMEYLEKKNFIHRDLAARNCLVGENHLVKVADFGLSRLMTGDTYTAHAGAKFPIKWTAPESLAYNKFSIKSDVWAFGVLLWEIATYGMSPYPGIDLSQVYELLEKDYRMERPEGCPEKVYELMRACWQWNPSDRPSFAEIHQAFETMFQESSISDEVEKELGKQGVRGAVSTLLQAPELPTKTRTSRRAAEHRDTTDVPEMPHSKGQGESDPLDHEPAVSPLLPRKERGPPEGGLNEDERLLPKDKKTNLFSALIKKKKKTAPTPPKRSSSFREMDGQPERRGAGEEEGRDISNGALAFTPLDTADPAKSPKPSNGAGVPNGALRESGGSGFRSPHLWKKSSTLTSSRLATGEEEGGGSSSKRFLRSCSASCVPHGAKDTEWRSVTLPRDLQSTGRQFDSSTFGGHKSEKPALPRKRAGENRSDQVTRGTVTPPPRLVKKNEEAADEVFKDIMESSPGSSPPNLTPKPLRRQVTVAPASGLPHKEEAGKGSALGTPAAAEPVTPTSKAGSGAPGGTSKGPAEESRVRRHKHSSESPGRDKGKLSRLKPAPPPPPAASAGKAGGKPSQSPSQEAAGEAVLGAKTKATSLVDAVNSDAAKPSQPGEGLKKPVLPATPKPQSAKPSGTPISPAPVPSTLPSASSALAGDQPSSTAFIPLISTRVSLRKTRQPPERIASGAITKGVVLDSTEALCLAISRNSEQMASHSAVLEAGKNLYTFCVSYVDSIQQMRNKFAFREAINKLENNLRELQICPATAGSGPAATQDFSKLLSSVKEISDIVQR
Insulin-like growth factor 1 receptor (Homo sapiens), sequence (P08069 31-736 limits assumed): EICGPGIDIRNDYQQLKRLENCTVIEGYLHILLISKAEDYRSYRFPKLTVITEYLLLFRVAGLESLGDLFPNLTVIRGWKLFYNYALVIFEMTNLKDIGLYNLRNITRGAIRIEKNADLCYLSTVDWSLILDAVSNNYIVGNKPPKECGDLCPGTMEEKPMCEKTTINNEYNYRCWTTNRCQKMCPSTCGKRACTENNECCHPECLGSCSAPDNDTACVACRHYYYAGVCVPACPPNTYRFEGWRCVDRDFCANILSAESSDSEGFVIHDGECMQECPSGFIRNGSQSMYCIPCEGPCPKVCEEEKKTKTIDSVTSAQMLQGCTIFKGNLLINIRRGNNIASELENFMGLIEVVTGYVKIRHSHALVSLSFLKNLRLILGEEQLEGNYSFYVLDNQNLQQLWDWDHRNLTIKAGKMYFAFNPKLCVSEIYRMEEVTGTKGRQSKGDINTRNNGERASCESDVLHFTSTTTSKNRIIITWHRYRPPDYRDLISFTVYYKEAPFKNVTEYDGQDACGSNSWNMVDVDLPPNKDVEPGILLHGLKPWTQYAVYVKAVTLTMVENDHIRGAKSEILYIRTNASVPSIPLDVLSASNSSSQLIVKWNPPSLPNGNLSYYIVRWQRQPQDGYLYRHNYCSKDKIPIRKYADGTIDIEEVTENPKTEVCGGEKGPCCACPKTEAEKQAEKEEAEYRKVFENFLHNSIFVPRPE
Insulin-like growth factor 1 receptor (Homo sapiens), sequence (P08069 741-1367 limits assumed): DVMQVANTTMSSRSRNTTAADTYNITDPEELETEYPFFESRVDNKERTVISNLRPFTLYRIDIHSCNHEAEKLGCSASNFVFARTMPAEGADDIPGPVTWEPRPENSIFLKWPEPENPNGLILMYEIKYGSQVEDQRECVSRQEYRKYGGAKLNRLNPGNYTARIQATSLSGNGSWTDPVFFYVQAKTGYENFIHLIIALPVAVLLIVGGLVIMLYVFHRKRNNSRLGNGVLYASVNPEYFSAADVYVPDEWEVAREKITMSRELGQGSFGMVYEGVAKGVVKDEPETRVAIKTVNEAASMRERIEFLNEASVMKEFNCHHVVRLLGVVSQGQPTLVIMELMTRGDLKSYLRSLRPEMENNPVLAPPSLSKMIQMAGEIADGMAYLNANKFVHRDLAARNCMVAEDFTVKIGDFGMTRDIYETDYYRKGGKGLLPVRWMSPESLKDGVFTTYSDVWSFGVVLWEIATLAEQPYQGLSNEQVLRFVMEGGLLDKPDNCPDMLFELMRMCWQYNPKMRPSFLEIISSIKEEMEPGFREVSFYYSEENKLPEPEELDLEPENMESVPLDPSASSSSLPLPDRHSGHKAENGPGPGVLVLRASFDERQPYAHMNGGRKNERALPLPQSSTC
Proto-oncogene tyrosine-protein kinase Src (Homo sapiens), sequence (P12931 2-536 limits assumed): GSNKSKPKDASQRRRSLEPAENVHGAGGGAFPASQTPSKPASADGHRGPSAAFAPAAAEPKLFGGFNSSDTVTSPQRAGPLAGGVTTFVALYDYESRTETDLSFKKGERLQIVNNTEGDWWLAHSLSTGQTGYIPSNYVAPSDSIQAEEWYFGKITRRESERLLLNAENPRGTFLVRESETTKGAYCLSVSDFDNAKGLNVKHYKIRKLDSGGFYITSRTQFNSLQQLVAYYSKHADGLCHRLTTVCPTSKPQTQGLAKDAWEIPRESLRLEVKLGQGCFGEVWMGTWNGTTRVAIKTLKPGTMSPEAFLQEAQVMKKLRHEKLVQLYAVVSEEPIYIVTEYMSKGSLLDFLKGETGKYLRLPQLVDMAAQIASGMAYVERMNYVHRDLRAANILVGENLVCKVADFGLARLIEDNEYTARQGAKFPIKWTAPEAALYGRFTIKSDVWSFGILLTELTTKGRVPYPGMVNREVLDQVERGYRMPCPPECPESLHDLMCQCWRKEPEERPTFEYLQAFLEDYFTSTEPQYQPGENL

For `O=C1C2=C(C(=O)c3c(O)ccc(O)c31)[C@@H](O)[C@@H](O)[C@@H](O)C2`, the Activity came to 88% in test [1], 100% in test [2] and 91% in test [3].
